Assay results published in paper PMC4160279 (Journal of the American Chemical Society, 2014).
“And” between values parts separate entries of the source, which are not always exact repeats. Equal entries are not always repeated.

Columns and labels:
NoV VA387 P dimer [1] = assay: Direct ESI-MS assay, NoV VA387 P dimer; set-up: species or system human NoV VA387 (GII.4); conditions: intrinsic (per binding site) association constant; aqueous ammonium acetate (200 mM), pH 7, 25 °C
Method in brief: (§1)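 Recombinant P dimer, buffer-exchanged into ammonium acetate and quantified by UV, was mixed (e.g., 12 μM) with ganglioside oligosaccharide (e.g., 80 μM) and reference protein (4 μM). Nanoelectrospray in negative ion mode used capillary −0.8 kV, cone 60 V and source 60 °C. Runs covered ≥4 initial ligand concentrations in triplicate. Ka,int came from bound/free abundance ratios, corrected for nonspecific binding, with two equivalent sites.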

NoV VA115 P dimer = assay: Direct ESI-MS assay, NoV VA115 P dimer; set-up: species or system human NoV VA115 (GI.3); conditions: intrinsic (per binding site) association constant; aqueous ammonium acetate (200 mM), pH 7, 25 °C
Method in brief: as §1

NoV VA387 P particle [2] = assay: CaR-ESI-MS screening assay; format: binding, human NoV VA387 (GII.4); conditions: P particle (3 μM) and 10 μM of GD1a or GD1b
P dimer VA387 = P dimer VA387 (Human calicivirus NLV/VA98387/1998, UniProt Q913Z3); assay: Direct ESI-MS assay; format: binding; conditions: n = 3
Method in brief: (§2)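 Recombinant P dimer (P domain residues 222–539, made in E. coli via a GST fusion system) was titrated with at least four initial oligosaccharide concentrations, in triplicate. Example mix: 12 μM dimer, 80 μM ligand, 4 μM reference protein. Bound/free abundance ratios were taken as solution ratios after nonspecific-binding correction. Ka,int was fitted assuming two independent, equivalent sites.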

P dimer VA115 = biological target: T1, P dimer VA115 (Human calicivirus NLV/VA98115/1998, UniProt Q91H12); assay: Direct ESI-MS assay; format: binding; conditions: n = 3
T1 sequence (Q91H12 227-545): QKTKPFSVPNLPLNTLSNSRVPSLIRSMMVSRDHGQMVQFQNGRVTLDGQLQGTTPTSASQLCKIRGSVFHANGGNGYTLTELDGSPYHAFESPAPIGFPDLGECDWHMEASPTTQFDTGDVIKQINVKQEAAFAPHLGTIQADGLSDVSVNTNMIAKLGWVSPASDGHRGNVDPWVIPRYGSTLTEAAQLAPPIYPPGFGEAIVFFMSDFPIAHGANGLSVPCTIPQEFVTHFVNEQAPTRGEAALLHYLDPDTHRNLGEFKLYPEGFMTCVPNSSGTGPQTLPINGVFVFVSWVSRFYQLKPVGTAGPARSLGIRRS
Method in brief: as §2

NoV VA387 P dimer [3] = conditions: reported values; cited from earlier work
NoV VA387 P particle [4] = assay: Proxy protein ESI-MS method, VA387 P particle; format: binding, human NoV VA387 (GII.4); conditions: aqueous ammonium acetate (160 mM), pH 7, 25 °C; Gal-3C as proxy protein
Method in brief: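 Gal-3C proxy (3.0 μM), ubiquitin reference (1.0 μM) and GM3 trisaccharide (40 μM) were mixed with VA387 P particle at 0–7.2 μM (0–172.8 μM monomer); the 24-mer came from E. coli. Positive-mode nanoESI. GM3-bound/free proxy ratio was measured after nonspecific-binding correction. Ka,int per site was derived from the ratio change using the known proxy association constant and binding-site concentration.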

NoV VA387 VLP = assay: Proxy protein ESI-MS method, VA387 VLP; format: binding, human NoV VA387 (GII.4); conditions: aqueous ammonium acetate (160 mM), pH 7, 25 °C; Gal-3C as proxy protein
Method in brief: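 VLPs were expressed from VA387 VP1 in Sf9 cells by recombinant baculovirus and purified on a sucrose gradient, then tested at 0–570 nM (0–102.6 μM monomer). Each mix held Gal-3C proxy (3.0 μM), ubiquitin reference (1.0 μM) and GM3 trisaccharide (40 μM). Positive-mode nanoESI. Ka,int per site came from the corrected proxy bound/free ratio versus VLP concentration, using the known proxy affinity.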

[5] = biological target: recombinant fragment of the C-terminus of human galectin-3 (Gal-3C) (Homo sapiens, UniProt P17931); assay: ESI-MS binding of ligand to proxy protein Gal-3C; conditions: association constant of proxy protein for the ligand
recombinant fragment of the C-terminus of human galectin-3 (Gal-3C), sequence (P17931 118-248 limits assumed): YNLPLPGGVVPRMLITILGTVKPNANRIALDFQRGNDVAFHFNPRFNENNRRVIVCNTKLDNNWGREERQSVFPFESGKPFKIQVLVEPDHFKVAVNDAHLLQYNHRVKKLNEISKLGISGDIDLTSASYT

P dimer VA387, sequence (Q913Z3 222-539): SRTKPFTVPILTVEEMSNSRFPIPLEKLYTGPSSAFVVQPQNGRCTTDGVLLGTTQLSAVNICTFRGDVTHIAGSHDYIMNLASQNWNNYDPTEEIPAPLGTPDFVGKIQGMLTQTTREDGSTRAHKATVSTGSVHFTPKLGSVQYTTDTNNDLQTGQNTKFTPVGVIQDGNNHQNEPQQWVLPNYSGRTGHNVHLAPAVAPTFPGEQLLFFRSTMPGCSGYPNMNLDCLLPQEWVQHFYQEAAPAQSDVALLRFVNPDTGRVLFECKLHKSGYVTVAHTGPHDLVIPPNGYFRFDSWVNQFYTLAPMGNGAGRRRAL

CC(=O)N[C@H]1[C@H](O[C@@H]2[C@H](O[C@]3(C(=O)O)C[C@H](O)[C@@H](NC(C)=O)[C@H]([C@H](O)[C@H](O)CO)O3)[C@@H](O)[C@H](O[C@H]3[C@H](O)[C@@H](O)C(O)O[C@@H]3CO)O[C@@H]2CO)O[C@H](CO)[C@H](O)[C@@H]1O[C@@H]1O[C@H](CO)[C@H](O)[C@H](O[C@]2(C(=O)O)C[C@H](O)[C@@H](NC(C)=O)[C@H]([C@H](O)[C@H](O)CO)O2)[C@H]1O (stereo partly drawn) [GD1a]
Ka,int P dimer VA387 (NoV VA387 P dimer [1]): <100 M^–1 | Ka,int P dimer VA115 (NoV VA115 P dimer): 320 ± 90 M^–1 | binding to P particle, ligand tested alone (NoV VA387 P particle [2]): binds

CC(=O)N[C@H]1[C@H](O[C@@H]2[C@H](O[C@]3(C(=O)O)C[C@H](O)[C@@H](NC(C)=O)[C@H]([C@H](O)[C@H](O)CO)O3)[C@@H](O)[C@H](O[C@H]3[C@H](O)[C@@H](O)C(O)O[C@@H]3CO)O[C@@H]2CO)O[C@H](CO)[C@H](O)[C@@H]1O[C@@H]1O[C@H](CO)[C@H](O)[C@H](O)[C@H]1O (stereo partly drawn) [GM1a, GM1a ganglioside oligosaccharide (Galb1-3GalNAcb1-4(Neu5Aca2-3)Galb1-4Glc)]
Kd (P dimer VA387): 2860 µM | Kd (P dimer VA115): 2500 µM

CC(=O)N[C@H]1C(O)O[C@H](CO)[C@H](O)[C@@H]1O[C@@H]1O[C@H](CO)[C@H](O)[C@H](O[C@H]2O[C@H](CO)[C@H](O)[C@H](O)[C@H]2O)[C@H]1O[C@@H]1O[C@@H](C)[C@@H](O)[C@@H](O)[C@@H]1O (stereo partly drawn) [B3, B type 3 tetrasaccharide]
intrinsic affinity (Ka,int) of HBGA ligands (NoV VA387 P dimer [3]): 1500 ± 150 M^–1

CC(=O)N[C@H]1[C@H](O[C@@H]2[C@H](O[C@]3(C(=O)O)C[C@H](O)[C@@H](NC(C)=O)[C@H]([C@H](O)[C@H](O)CO)O3)[C@@H](O)[C@H](O[C@H]3[C@H](O)[C@@H](O)C(O)O[C@@H]3CO)O[C@@H]2CO)O[C@H](CO)[C@H](O)[C@@H]1O[C@@H]1O[C@H](CO)[C@H](O)[C@H](O[C@]2(C(=O)O)C[C@H](O)[C@@H](NC(C)=O)[C@H]([C@H](O)[C@H](O)CO)O2)[C@H]1O (stereo partly drawn) [GD1a, GD1a ganglioside oligosaccharide (Neu5Aca2-3Galb1-3GalNAcb1-4(Neu5Aca2-3)Galb1-4Glc)]
Kd (P dimer VA387): > 10000 µM | Kd (P dimer VA115): 3120 µM

CC(=O)N[C@H]1[C@H](O[C@@H]2[C@H](O[C@]3(C(=O)O)C[C@H](O)[C@@H](NC(C)=O)[C@H]([C@H](O)[C@@H](CO)O[C@]4(C(=O)O)C[C@H](O)[C@@H](NC(C)=O)[C@H]([C@H](O)[C@@H](CO)O[C@]5(C(=O)O)C[C@H](O)[C@@H](NC(C)=O)[C@H]([C@H](O)[C@H](O)CO)O5)O4)O3)[C@@H](O)[C@H](O[C@H]3[C@H](O)[C@@H](O)C(O)O[C@@H]3CO)O[C@@H]2CO)O[C@H](CO)[C@H](O)[C@@H]1O[C@@H]1O[C@H](CO)[C@H](O)[C@H](O)[C@H]1O (stereo partly drawn) [GT1c, GT1c ganglioside oligosaccharide (Galb1-3GalNAcb1-4(Neu5Aca2-8Neu5Aca2-8Neu5Aca2-3)Galb1-4Glc)]
Ka,int (P dimer VA387): <100 M⁻¹ | Ka,int (P dimer VA115): 260 ± 110 M⁻¹

CC(=O)N[C@H]1[C@H]([C@H](O)[C@H](O)CO)O[C@@](O[C@H](CO)[C@@H](O)[C@@H]2O[C@@](O[C@H]3[C@@H](O)[C@@H](CO)O[C@@H](O[C@H]4[C@H](O)[C@@H](O)C(O)O[C@@H]4CO)[C@@H]3O)(C(=O)O)C[C@H](O)[C@H]2NC(C)=O)(C(=O)O)C[C@@H]1O (stereo partly drawn) [GD3, GD3 ganglioside oligosaccharide (Neu5Aca2-8Neu5Aca2-3Galb1-4Glc)]
Kd (P dimer VA387): 2940 µM | Kd (P dimer VA115): 2380 µM

CC(=O)N[C@H]1[C@H]([C@H](O)[C@H](O)CO)O[C@@](O[C@H]2[C@@H](O)[C@@H](CO)O[C@@H](O[C@H]3[C@H](O)[C@@H](O)C(O)O[C@@H]3CO)[C@@H]2O)(C(=O)O)C[C@@H]1O (stereo partly drawn) [GM3]
Ka,int P dimer VA387 (NoV VA387 P dimer [1]): 1500 M^–1 and 1500 ± 150 M^–1 | Ka,int P dimer VA115 (NoV VA115 P dimer): 1300 ± 130 M^–1 | affinity (Ka,int) for VA387 P particle (NoV VA387 P particle [4]): 2600 ± 200 M^–1 | affinity (Ka,int) for VA387 VLP (NoV VA387 VLP): 5500 ± 600 M^–1 | affinity for Gal-3C [5]: (1.20 ± 0.02) × 10^4 M^–1

CC(=O)N[C@H]1[C@H](O[C@@H]2[C@H](O[C@]3(C(=O)O)C[C@H](O)[C@@H](NC(C)=O)[C@H]([C@H](O)[C@H](O)CO)O3)[C@@H](O)[C@H](O[C@H]3[C@H](O)[C@@H](O)C(O)O[C@@H]3CO)O[C@@H]2CO)O[C@H](CO)[C@H](O)[C@@H]1O (stereo partly drawn) [GM2, GM2 ganglioside oligosaccharide (GalNAcb1-4(Neu5Aca2-3)Galb1-4Glc)]
Kd (P dimer VA387): 2780 µM | Kd (P dimer VA115): 1430 µM

CC(=O)N[C@H]1[C@H]([C@H](O)[C@H](O)CO)O[C@@](O[C@H]2[C@@H](O)[C@@H](CO)O[C@@H](O[C@H]3[C@H](O)[C@@H](O)C(O)O[C@@H]3CO)[C@@H]2O)(C(=O)O)C[C@@H]1O (stereo partly drawn) [GM3, GM3 ganglioside oligosaccharide (GM3 trisaccharide, Neu5Aca2-3Galb1-4Glc)]
Kd (P dimer VA387): 667 µM | Kd (P dimer VA115): 769 µM
